Lmaj promast = Leishmania major promastigote growth inhibition; Leishmania major promastigotes, resazurin fluorescence viability; inhibition, % at 10 µM; hit rate 9% among 200,000; AID 1063; in the data active means inhibition above about 50%;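 further: promastigotes grown with compound for 44 hours at 28 °C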
S1P4 antagonist = antagonists of human S1P4 receptor | O95977 | S1P4-expressing cells, antagonist mode, reporter read-out | inhibition, % at 4.98 µM | hit rate 0.26% among 220,000; in the data active means inhibition above about 29%
S1P3 antag = S1P3 (human) receptor antagonism; inhibition, % at 4.98 µM; Q99500; hit rate 0.27% among 170,000; CHO S1P3 NFAT-BLA reporter, FRET fluorescence, antagonist mode;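 active means inhibition above the plate cutoff, the mean inhibition of test wells on that plate plus 3 SD, cut at about 28% in these data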;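 further: cells challenged with S1P at its EC80 of 0.8 µM; blue over green emission ratio from cleaved BLA substrate after 4 h stimulation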
Target sequence (Q99500 whole entry, looked up): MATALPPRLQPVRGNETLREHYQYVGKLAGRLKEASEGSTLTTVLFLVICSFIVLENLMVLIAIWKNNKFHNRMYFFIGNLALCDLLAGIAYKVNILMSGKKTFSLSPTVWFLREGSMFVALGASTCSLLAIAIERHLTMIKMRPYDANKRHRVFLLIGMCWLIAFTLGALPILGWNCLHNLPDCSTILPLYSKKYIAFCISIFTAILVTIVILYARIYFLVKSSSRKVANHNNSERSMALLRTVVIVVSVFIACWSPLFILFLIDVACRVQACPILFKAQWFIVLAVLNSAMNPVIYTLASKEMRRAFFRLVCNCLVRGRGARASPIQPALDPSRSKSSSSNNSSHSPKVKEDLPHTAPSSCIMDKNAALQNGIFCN
S1P4 agonist = agonists of human S1P4 receptor | S1P4-expressing cell line, agonist reporter assay | activation, % at 4.98 µM | O95977 | AID 1509 | hit rate 0.35% among 220,000; in the data active means activation above about 11%
MDM2 E3 inh = inhibitors of human Mdm2 E3 ubiquitin ligase. AID 1230. cell-based MDM2 ubiquitination luciferase reporter, 2 h; 0 = plate control, 100 = twice control, blank-subtracted. hit rate 0.11% among 210,000. Q00987. signal enhancement, % at 5 µM;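 active means signal enhancement of 30% or more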;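 further: luminescence tracks abundance of the self-degrading MDM2-luciferase fusion protein; higher signal means inhibition of MDM2 E3 ligase activity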
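Test system: mammalian cells stably expressing self-ubiquitinating, self-degrading MDM2 E3–luciferase fusion; Amount: 2000 cells in each well; Medium: DMEM; Schedule: 4 h settle plus 2 h compound, 37 °C; Technique: SteadyLite luciferase luminescence after 15 min room-temperature reagent incubation; Benchmarks: plate control and blank wells.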
Numbers stand for hits; . = inactive; / = no result given. The full list was thinned out, with hits kept by preference.

SMILES	Lmaj promast	S1P4 antagonist	S1P3 antag	S1P4 agonist	MDM2 E3 inh
COc1ccc(C2=NO[C@@H]3[C@@H]4C[C@@H]([C@H]5C(=O)N(C)C(=O)[C@@H]45)[C@H]23)c(OC)c1	/	.	.	.	.
COc1ccccc1-n1c(SCC(=O)Nc2ccc3c(c2)OCO3)nc2c(c1=O)SCC2	89	.	/	.	.
CCOCCCNCc1cccc(OC)c1	81.8	.	.	.	.
CN1CCN(C(=S)NC(=O)c2ccc(Cl)cc2)CC1	.	.	.	.	.
CSc1nn2cc(CCN3CCOCC3)c(-c3ccc(F)cc3)nc2c1C#N	.	.	.	.	.
O=C(/C=C/c1ccccc1[N+](=O)[O-])NCCN1C(=O)S/C(=C\c2ccc(F)cc2)C1=O	.	.	.	.	.
CCC(Sc1nncn1C)C(=O)Nc1ccccc1OC (stereo not given)	.	.	.	.	.
CNC(=S)NCCN1CCOCC1	50.6	.	.	.	.
O=C(CSc1nc2c(cnn2-c2ccccc2)c(=O)[nH]1)N1N=C(c2cccs2)CC1c1ccc(F)cc1 (stereo not given)	68.9	.	.	.	/
O=C(c1ccc(S(=O)(=O)c2ccccc2Cl)c([N+](=O)[O-])c1)N1CCN(Cc2ccccc2)CC1	76	.	.	.	.
O=C(COc1cccnc1[N+](=O)[O-])c1ccc(Cl)s1	/	.	.	.	.
CC(NC(=S)NCCN1CCOCC1)C12CC3CC(CC(C3)C1)C2 (stereo not given)	90.5	.	.	.	.
Cc1cc(N2CCN(C(=O)OC(C)(C)C)CC2)n2ncnc2n1	.	.	.	.	.
CC(C)=CC(O)C/C(C)=C/COc1ccc2ccc(=O)oc2c1 (stereo not given)	/	/	/	/	.
Cc1ccc2c(c1)C(c1ccc([N+](=O)[O-])cc1)=NNC(c1ccc(Br)cc1)=N2	53	.	.	.	.
Cc1ccc(C2(c3noc(CN4C[C@@H](C)O[C@@H](C)C4)n3)CCCC2)cc1	.	.	.	.	.
CCOc1cccc2cc(C(=O)N3CCN(C/C=C/c4ccccc4)CC3)c(=O)oc12	96.0	.	.	.	.
COc1ccc2nc(SCC(=O)C(C)(C)C)[nH]c2c1	/	.	.	.	.
O=C(O)C[C@@H]1C(=O)O[C@@H]2C(COC(=O)c3cc(O)c(O)c(O)c3)O[C@@H](OC(=O)c3cc(O)c(O)c(O)c3)[C@@H](OC(=O)c3cc(O)c(O)c4c3[C@H]1[C@H](O)C(=O)O4)[C@H]2OC(=O)c1cc(O)c(O)c(O)c1 (stereo not given in full)	/	/	/	/	.
COc1ccc(-n2nc([N+](=O)[O-])c(=NCCC3=CCCCC3)n2O)cc1	82	.	.	.	.
CC(C)(C)C(=O)OCc1nc(-c2ccc(C(F)(F)F)cc2)cs1	/	.	.	.	.
COCCNC(=S)NNC(=O)c1ccc(-n2cnnn2)cc1	.	.	.	.	.
COc1ccc(NC(C)C(=O)Nc2ccc(C#N)cc2)cc1Cl (stereo not given)	.	.	/	.	.
COc1cc(/C=N/NC(=O)COc2cc(C)cc(C)c2)ccc1OS(=O)(=O)c1ccc(C)cc1	.	.	.	.	.
CC(C)CC(c1nnnn1C1CCCCC1)N1CCN(c2ncccn2)CC1 (stereo not given)	63	.	.	.	.
SMILES	Lmaj promast	S1P4 antagonist	S1P3 antag	S1P4 agonist	MDM2 E3 inh
CN(C)c1ccc(N=Nc2ccccc2C(=O)OCC(=O)N(C)c2ccccc2)cc1	.	.	.	.	.
O=C(OCC(F)(F)C(F)F)c1ccccc1C(=O)Oc1ccc(F)cc1F	.	.	.	.	.
Cc1ccc(NC(=O)COC(=O)[C@H](C)NC(=O)c2ccccc2)cc1S(=O)(=O)N1CCOCC1	/	.	.	.	/
Cc1ccc2nc(-c3ccc(SCC(=O)Nc4nnc(C)s4)nc3)[nH]c2c1	.	.	.	.	.
O=C(O)c1ccccc1/C=N/NC(=S)NCc1ccccc1	/	.	.	.	.
Cc1ccc(SCCNC(=O)c2ccc(C)c(S(=O)(=O)Nc3cccc(C)c3)c2)cc1	78	.	/	.	.
CCCNC(=O)c1nnsc1Sc1ccc(Cl)cc1	.	.	.	.	.
CN(C)S(=O)(=O)c1ccc(C(=O)NCC(=O)N/N=C/c2ccccc2Cl)cc1	68	.	.	.	.
O=C(c1nc(-c2ccccc2)n(-c2ccccc2)n1)N1CCN(S(=O)(=O)c2ccccc2)CC1	58	.	.	.	.
O=C(NNc1c2ccccc2nc2ccccc12)c1cccc(O)c1	89.8	.	.	.	.
O=C(Nc1nnc(-c2ccncc2)s1)Nc1ccccc1F	59.9	.	.	.	.
COc1ccc2cc3cc(C(=O)NCCCN4CCc5ccccc5C4)sc3nc2c1	95.5	.	.	.	.
COCC1CCN(Cc2cn[nH]c2-c2ccc(OC)c(F)c2)C1 (stereo not given)	/	.	.	.	.
Cc1nnsc1S(=O)(=O)Cc1ccccc1C(F)(F)F	.	.	.	.	.
O=C(Nc1ncn[nH]1)c1ccc(S(=O)(=O)N2CCOCC2)cc1	.	.	.	.	.
CCN(CC)C(=O)c1ccc(COc2ccccc2Br)o1	88	.	.	.	.
COc1cc(C)c(C)cc1S(=O)(=O)N1CCN(Cc2ccc3c(c2)OCO3)CC1	60	.	.	.	.
CC(NC(=O)CCSc1nc(-c2ccc3c(c2)OCO3)cc(C(F)(F)F)n1)c1ccccc1 (stereo not given)	62	.	/	.	.
Cc1cc(Cl)c(OCCCCNC(C)(C)C)c(Br)c1	97.7	.	.	.	.
Clc1ccc(C2=C3CCCCn4c(-c5ccccc5)c[n+](c43)C2)cc1	100	.	/	.	.
CC(=O)Nc1nnc(Cc2c[nH]c3ccccc23)s1	.	.	.	.	.
O=C(CCl)Nc1ccccc1C(=O)c1ccccc1	.	.	.	.	.
CC(C)c1ccc(NC(=S)N2CCN(Cc3ccccc3)CC2)cc1	86.2	.	.	.	.
Cc1ccc(C(=O)NCCN2C3=NC[C@H](C)N3C[C@H]2Cc2ccc(O)cc2)cc1Br	.	.	.	.	/
CCN(CC)C(=O)c1ccc(COc2ccccc2Cl)cc1	63	.	/	.	.
SMILES	Lmaj promast	S1P4 antagonist	S1P3 antag	S1P4 agonist	MDM2 E3 inh
CCN1CCN(C(=O)c2ccc(CSc3ccc(C)cc3)cc2)CC1	100	.	/	.	.
COc1ccc(NC(=O)CSc2nnc(C3CCCCC3)n2N)cc1	/	.	.	.	.
Cc1cc(C)n2nc(SCC(=O)c3c(N)n(CC(C)C)c(=O)n(C)c3=O)nc2n1	.	.	.	.	.
CC12CCC(C/C1=N/NC(=O)Nc1ccccc1)C2(C)C (stereo not given)	95	.	.	.	.
COc1cc(/C=N/N=C(/N)c2nonc2N)cc(Br)c1OCc1ccccc1C	75	.	/	.	/
COc1cc2cc(C(c3nnnn3C3CCCC3)N3CCc4ccccc43)c(=O)[nH]c2cc1OC (stereo not given)	.	.	.	.	.
CN(CCc1ccccn1)C(=O)CCC1CCCN(C(=O)c2ccc3c(c2)OCCO3)C1 (stereo not given)	.	.	.	.	.
O=C(CN1CCOc2ccccc21)NC1CCCCCCC1	.	.	.	.	/
COC(=O)c1cc2c(C)[nH]c(C)c2cc(C(=O)OC)c1=O	.	.	.	.	.
C=CCNC(=S)Nc1sc2c(c1C#N)CCCC2	57.9	.	.	.	.
COc1ccc(CN(Cc2ccccn2)S(=O)(=O)c2ccc(-n3cnnn3)c(OC)c2)cc1	79.8	.	.	.	.
